Values after ≈ are worked out from the molar mass of the structure shown.
Assays:
[1] = Cmax in Sprague-Dawley rat at 3 mg/kg, po administered as spray-dried dispersion formulation and measured after 24 hrs by LC-MS/MS analysis; format: ADME, organism-based; set-up: time 24 hrs, dose 3 mg/kg, route po; conditions: in vivo
In short: (§1)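 Rats were dosed orally at 3, 10 and 30 mg/kg with a spray-dried dispersion of the free base and HPMCP-HP55 polymer (25%/75%), in 30% Dexolve. Total plasma Cmax and AUC were measured, N = 3.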

[2] = Metabolic stability in human liver microsomes assessed as intrinsic clearance at 1 uM preincubated for 5 mins followed by NADPH addition and measured for 45 mins by LC/MS/MS analysis; format: ADME, Microsome; conditions: time 50 min, read-out: CLH
[3] = Cmax in Sprague-Dawley rat at 30 mg/kg, po administered as spray-dried dispersion formulation and measured after 24 hrs by LC-MS/MS analysis; format: ADME, organism-based; set-up: time 24 hrs, dose 30 mg/kg, route po; conditions: in vivo; in short: as §1
[4] = Cmax in CD-1 mouse plasma at 3 mg/kg, po and measured upto 24 hrs by LC-MS/MS analysis; format: ADME, organism-based; set-up: time < 24 hrs, dose 3 mg/kg, route po
In short: (§2)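 Single oral 3 mg/kg dose in mouse, SD rat, beagle and cyno. Cmax is the peak total plasma concentration. Values are means of two to three animals.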

[5] = molecular target: Metabotropic glutamate receptor 5 (Rattus norvegicus, UniProt P31424); test: Positive allosteric modulator activity at rat mGlu5 in human HEK cells assessed as increase in calcium flux preincubated for 2.5 mins followed by gluatamate addition by Fluo-4 AM dye based calcium mobilization assay; format: cell-based
[6] = Drug uptake in cerebrospinal fluid of haloperidol-induced catalepsy Sprague-Dawley rat model at 0.3 to 30 mg/kg,po; format: ADME, organism-based; conditions: in vivo, dose 0.3-30 mg/kg, read-out: Ct
In short: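 Rats were given haloperidol 1.5 mg/kg i.p. to induce catalepsy and dosed orally at 0.3–30 mg/kg, N = 8–10 per group. Total plasma and CSF concentrations were measured alongside the catalepsy read-out. Satellite rats were used for PK in the time-course study.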

[7] = molecular target: Metabotropic glutamate receptor 2 (Rattus norvegicus, UniProt P31421); test: Positive allosteric modulator activity at rat mGlu2 in human HEK cells co-expressing […] assessed as increase in by thallium flux preincubated for 2.5 mins followed by gluatamate addition by thallium flux assay; format: cell-based
Sequence of Metabotropic glutamate receptor 2 (P31421 whole entry): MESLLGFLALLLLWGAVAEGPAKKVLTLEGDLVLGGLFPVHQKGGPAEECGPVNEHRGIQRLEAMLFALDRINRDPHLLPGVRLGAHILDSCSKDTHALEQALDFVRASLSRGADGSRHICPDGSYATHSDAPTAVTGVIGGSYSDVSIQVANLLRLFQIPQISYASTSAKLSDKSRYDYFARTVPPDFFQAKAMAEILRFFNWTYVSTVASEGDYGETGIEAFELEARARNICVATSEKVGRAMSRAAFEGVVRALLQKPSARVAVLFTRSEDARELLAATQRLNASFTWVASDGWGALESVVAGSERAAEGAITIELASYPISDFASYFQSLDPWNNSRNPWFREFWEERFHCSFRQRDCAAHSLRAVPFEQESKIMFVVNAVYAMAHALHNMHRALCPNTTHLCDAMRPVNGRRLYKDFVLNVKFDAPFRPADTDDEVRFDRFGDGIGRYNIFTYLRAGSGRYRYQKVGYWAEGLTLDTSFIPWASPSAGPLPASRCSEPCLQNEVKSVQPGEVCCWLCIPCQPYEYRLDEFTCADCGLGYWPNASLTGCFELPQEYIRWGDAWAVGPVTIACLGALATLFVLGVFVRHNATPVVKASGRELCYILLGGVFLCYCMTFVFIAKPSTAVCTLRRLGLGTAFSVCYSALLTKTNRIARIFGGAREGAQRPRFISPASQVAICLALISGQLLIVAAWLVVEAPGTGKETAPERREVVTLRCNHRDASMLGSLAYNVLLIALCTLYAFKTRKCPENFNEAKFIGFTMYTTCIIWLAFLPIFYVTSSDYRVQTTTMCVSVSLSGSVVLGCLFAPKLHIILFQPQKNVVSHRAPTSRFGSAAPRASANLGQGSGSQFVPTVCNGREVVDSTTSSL

[8] = molecular target: Metabotropic glutamate receptor 1 (Rattus norvegicus, UniProt P23385); test: Positive allosteric modulator activity at rat mGlu1 in human HEK cells assessed assessed as increase in calcium flux preincubated for 2.5 mins followed by gluatamate addition by Fluo-4 AM dye based calcium mobilization assay; format: cell-based
Sequence of Metabotropic glutamate receptor 1 (P23385 whole entry): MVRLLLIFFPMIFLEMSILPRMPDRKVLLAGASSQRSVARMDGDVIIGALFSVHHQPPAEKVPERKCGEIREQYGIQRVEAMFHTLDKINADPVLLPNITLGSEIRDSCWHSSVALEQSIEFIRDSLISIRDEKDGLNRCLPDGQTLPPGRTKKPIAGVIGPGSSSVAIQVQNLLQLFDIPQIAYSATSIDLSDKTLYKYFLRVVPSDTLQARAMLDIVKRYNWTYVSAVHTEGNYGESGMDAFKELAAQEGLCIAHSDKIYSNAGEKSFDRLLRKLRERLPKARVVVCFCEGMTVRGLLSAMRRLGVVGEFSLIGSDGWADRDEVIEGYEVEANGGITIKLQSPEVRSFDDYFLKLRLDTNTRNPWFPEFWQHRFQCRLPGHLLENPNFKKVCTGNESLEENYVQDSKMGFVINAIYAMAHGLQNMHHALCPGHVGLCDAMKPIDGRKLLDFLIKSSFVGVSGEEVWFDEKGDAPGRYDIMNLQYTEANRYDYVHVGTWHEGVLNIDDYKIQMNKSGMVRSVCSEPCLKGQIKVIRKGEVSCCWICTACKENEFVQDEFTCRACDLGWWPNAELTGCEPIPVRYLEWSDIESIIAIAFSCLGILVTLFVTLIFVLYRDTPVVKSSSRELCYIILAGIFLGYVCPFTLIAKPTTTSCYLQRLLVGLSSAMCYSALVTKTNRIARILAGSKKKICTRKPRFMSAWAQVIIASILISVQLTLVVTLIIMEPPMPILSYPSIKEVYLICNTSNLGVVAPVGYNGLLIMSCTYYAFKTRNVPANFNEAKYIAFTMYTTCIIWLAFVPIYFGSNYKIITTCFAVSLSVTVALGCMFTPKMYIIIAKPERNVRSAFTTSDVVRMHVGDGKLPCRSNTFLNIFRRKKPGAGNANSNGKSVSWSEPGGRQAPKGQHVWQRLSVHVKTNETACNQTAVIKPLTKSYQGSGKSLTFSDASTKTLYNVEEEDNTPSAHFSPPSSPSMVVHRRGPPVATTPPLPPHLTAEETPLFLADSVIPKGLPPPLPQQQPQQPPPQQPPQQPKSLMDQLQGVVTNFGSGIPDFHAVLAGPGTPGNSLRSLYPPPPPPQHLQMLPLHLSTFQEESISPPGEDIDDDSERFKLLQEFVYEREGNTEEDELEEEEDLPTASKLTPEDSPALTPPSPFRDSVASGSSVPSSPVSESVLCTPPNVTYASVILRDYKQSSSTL

[9] = Clearance in Cynomolgus monkey plasma at 0.2 mg/kg, iv and measured upto 24 hrs by LC-MS/MS analysis; format: ADME, organism-based, Macaca fascicularis
In short: (§3)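 Single intravenous doses: mouse 1 mg/kg, SD rat 0.2 mg/kg, beagle dog 0.5 mg/kg, cynomolgus monkey 0.2 mg/kg. Plasma clearance, Vss and elimination half-life came from the plasma profiles. Values are means of two to three animals.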

Cav1.2 = Cav1.2 (Homo sapiens, UniProt Q13936); test: Inhibition of Cav1.2 (unknown origin) at 10 uM; format: toxicity
In short: (§4)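 Cardiac ion channel electrophysiology (functional EP) panel, with percent inhibition measured at 10 μM.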

[10] = Metabolic stability in dog liver microsomes assessed as intrinsic clearance at 1 uM preincubated for 5 mins followed by NADPH addition and measured for 45 mins by LC/MS/MS analysis; format: ADME, Canis lupus familiaris, Microsome; conditions: time 50 min, read-out: CLH
hERG (KCNH2) = hERG (KCNH2) (Homo sapiens, UniProt Q12809); test: Inhibition of human ERG at 10 uM; format: toxicity
Sequence of hERG (KCNH2) (Q12809 whole entry): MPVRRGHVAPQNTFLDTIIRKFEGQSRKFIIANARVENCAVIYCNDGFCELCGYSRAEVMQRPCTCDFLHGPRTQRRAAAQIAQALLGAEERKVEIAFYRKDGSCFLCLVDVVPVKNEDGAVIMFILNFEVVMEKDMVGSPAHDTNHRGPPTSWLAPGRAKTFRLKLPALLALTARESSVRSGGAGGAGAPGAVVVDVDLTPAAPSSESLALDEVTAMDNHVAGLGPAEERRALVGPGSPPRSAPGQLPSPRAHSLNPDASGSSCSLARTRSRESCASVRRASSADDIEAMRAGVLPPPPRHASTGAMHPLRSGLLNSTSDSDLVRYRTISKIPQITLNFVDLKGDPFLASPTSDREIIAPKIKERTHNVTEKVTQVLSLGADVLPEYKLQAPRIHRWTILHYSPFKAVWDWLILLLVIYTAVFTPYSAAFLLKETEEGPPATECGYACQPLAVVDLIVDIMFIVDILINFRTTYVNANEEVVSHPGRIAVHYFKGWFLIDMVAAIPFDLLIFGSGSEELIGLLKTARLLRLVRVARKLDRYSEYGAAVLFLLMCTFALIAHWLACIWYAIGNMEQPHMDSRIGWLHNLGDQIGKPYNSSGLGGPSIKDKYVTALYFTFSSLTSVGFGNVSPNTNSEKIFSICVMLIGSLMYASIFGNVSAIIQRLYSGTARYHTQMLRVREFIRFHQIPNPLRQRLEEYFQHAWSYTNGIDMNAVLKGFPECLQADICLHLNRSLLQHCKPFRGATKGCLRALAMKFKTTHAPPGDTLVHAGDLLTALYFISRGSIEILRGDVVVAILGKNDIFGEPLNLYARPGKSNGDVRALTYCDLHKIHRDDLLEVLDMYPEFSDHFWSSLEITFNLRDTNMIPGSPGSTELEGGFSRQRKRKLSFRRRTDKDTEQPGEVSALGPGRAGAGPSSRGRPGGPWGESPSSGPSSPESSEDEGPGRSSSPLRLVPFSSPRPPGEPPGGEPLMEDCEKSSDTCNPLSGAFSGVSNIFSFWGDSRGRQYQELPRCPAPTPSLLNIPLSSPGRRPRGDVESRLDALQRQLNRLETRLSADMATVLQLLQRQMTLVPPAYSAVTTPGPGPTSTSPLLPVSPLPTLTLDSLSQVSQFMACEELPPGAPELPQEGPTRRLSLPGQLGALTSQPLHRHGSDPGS
In short: (§5)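 Eurofins Cardiac Profiler functional electrophysiology panel of potassium, calcium and sodium cardiac ion channels, including hERG. Compound tested at 10 μM, reported as percent inhibition.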

[11] = Elimination half life in Cynomolgus monkey at 0.2 mg/kg, iv and measured upto 24 hrs by LC-MS/MS analysis; format: ADME, organism-based, Macaca fascicularis; conditions: in vivo, read-out: beta t1/2 (converted); in short: as §3
[12] = Cmax in Cynomolgus monkey at 3 mg/kg, po and measured upto 24 hrs by LC-MS/MS analysis; format: ADME, organism-based, Macaca fascicularis; set-up: dose 3 mg/kg, time < 24 hrs, route po; conditions: in vivo; in short: as §2
Nav1.5 = Nav1.5 (Homo sapiens, UniProt Q14524); test: Inhibition of Nav1.5 (unknown origin) at 10 uM; format: toxicity; in short: as §5
[13] = Solubility of compound intestinal fluid assessed as AUC administered as active pharmaceutical ingredient (API) formulation; format: ADME
[14] = Cmax in Beagle dog at 3 mg/kg, po and measured upto 24 hrs by LC-MS/MS analysis; format: ADME, organism-based, Canis lupus familiaris; set-up: dose 3 mg/kg, time < 24 hrs, route po; conditions: in vivo; in short: as §2
[15] = Elimination half life in Beagle dog at 0.5 mg/kg, iv and measured upto 24 hrs by LC-MS/MS analysis; format: ADME, organism-based, Canis lupus familiaris; conditions: in vivo, read-out: beta t1/2 (converted); in short: as §3
KCNQ1/MINK = KCNQ1/MINK (Homo sapiens, UniProt P51787+Q8N4C8); test: Inhibition of KCNQ1/MINK (unknown origin) at 10 uM; format: toxicity; in short: as §4
[16] = Volume of distribution at steady state in Beagle dog at 0.5 mg/kg, iv and measured upto 24 hrs by LC-MS/MS analysis; format: ADME, organism-based, Canis lupus familiaris; conditions: in vivo, read-out: Vdss
In short: (§6)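 Single-dose iv and oral PK in separate arms: mouse 1 mg/kg iv / 3 mg/kg po, SD rat 0.2/3, beagle 0.5/3, cynomolgus 0.2/3 mg/kg. Plasma parameters (Vss, Tmax, F) are means of two to three animals per species.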

[17] = Unbound drug concentration in Sprague-Dawley rat brain at 0.2 mg/kg, iv and measured upto 24 hrs by LC-MS/MS analysis; format: ADME, organism-based
Cytochrome P450 1A2 = Cytochrome P450 1A2 (Homo sapiens, UniProt P05177); test: Induction of CYP1A2 in human hepatocytes; format: ADME, cell-based
Sequence of Cytochrome P450 1A2 (P05177 whole entry): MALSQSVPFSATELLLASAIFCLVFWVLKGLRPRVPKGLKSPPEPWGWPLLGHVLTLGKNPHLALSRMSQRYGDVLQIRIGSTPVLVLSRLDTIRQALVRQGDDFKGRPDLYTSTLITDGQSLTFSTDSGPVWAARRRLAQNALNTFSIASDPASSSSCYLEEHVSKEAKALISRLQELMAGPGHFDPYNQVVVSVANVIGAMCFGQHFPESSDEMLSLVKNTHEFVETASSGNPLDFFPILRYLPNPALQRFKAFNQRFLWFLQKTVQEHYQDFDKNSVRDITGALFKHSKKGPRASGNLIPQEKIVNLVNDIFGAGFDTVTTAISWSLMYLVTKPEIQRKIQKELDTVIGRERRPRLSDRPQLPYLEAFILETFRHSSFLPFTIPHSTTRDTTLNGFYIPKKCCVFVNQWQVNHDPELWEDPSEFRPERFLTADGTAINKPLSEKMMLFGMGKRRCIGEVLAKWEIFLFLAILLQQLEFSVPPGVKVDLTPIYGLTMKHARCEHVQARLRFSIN
In short: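 CYP1A2, 2B6 and 3A4 induction measured in human hepatocytes.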

[18] = Protein binding in dog plasma assessed as fraction unbound incubated for 4 hrs by equilibrium dialysis based LC/MS/MS analysis; format: ADME, cell-free, Canis lupus familiaris
[19] = AUC (0 to infinity) in Beagle dog at 3 mg/kg, po and measured upto 24 hrs by LC-MS/MS analysis; format: ADME, organism-based, Canis lupus familiaris; set-up: time < 24 hrs, dose 3 mg/kg, route po; conditions: in vivo
In short: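 Single oral 3 mg/kg dose in mouse, SD rat, beagle dog and cynomolgus monkey. Total plasma exposure after the oral dose gave Cmax, Tmax, AUC0-inf and F. Values are means of two to three animals.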

HCN4 = HCN4 (Homo sapiens, UniProt Q9Y3Q4); test: Inhibition of HCN4 (unknown origin) at 10 uM; format: toxicity; in short: as §4
[20] = Tmax in Beagle dog at 3 mg/kg, po and measured upto 24 hrs by LC-MS/MS analysis; format: ADME, organism-based, Canis lupus familiaris; conditions: in vivo; in short: as §6
[21] = Solubility of compound in FaSSGF; format: ADME
[22] = Brain to plasma permeability coefficient, Kp in cynomolgus monkey at 0.2 mg/kg, iv and measured upto 1 hrs by LC-MS/MS analysis; format: ADME, organism-based, Macaca fascicularis
In short: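 Total brain to total plasma partition coefficient (Kp) measured in mouse, SD rat and cynomolgus monkey. The unbound ratio (Kp,uu) was corrected with brain homogenate binding. Values are means of two to three animals.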

[23] = Oral bioavailability in Cynomolgus monkey at 3 mg/kg and measured upto 24 hrs by LC-MS/MS analysis; format: ADME, organism-based, Macaca fascicularis; conditions: in vivo; in short: as §6
[24] = Volume of distribution at steady state in CD-1 mouse plasma at 1 mg/kg, iv and measured upto 24 hrs by LC-MS/MS analysis; format: ADME, organism-based; conditions: read-out: Vdss; in short: as §6
[25] = molecular target: Metabotropic glutamate receptor 4 (Homo sapiens) (UniProt Q14833); test: Positive allosteric modulator activity at human mGlu4 in Chinese hamster CHO cells co-expressing Gqi5 assessed as maximum increase in calcium flux preincubated for 2.5 mins followed by gluatamate addition and measured for 2 mins by Fluo-4 AM dye based calcium mobilization assay; format: cell-based; conditions: filed as positive allosteric modulator, time 4.5 min
Sequence of Metabotropic glutamate receptor 4 (Homo sapiens) (Q14833 whole entry): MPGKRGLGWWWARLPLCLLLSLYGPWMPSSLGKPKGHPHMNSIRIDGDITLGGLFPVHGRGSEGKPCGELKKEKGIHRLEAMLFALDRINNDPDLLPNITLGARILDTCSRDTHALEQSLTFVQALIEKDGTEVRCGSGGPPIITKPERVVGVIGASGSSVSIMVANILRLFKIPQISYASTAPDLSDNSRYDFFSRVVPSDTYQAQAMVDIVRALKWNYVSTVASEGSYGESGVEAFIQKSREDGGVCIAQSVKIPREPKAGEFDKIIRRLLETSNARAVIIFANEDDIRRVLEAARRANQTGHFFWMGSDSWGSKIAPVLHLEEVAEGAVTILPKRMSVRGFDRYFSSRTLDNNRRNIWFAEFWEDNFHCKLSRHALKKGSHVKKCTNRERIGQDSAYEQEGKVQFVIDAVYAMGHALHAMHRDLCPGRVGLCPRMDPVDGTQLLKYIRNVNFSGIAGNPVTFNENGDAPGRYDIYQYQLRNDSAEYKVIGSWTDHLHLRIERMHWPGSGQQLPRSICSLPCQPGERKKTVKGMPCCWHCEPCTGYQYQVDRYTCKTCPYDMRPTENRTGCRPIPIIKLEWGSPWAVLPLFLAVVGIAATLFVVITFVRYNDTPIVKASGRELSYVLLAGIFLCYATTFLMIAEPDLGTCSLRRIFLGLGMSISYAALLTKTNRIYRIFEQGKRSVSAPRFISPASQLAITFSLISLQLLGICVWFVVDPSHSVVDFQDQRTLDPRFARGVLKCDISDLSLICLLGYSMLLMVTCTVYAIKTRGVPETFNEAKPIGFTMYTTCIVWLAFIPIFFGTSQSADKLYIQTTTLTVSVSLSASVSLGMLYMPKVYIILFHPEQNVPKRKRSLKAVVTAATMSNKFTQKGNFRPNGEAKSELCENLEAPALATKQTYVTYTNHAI

- Cmax [1]: 630 nM
- CLint scaled at 1 µM [2]: 9.1 mL/min/kg
- Cmax [3]: 6050 nM
- Cmax [4]: 1100 nM
- EC50 [5]: > 10 µM
- EC50 [7]: > 10 µM
- EC50 [8]: > 10 µM
- clearance [9]: 17.1 mL/min/kg
- CLint scaled at 1 µM [10]: 18.1 mL/min/kg
- half-life [11]: 3.98 h
- Cmax [12]: 260 nM
- AUC [13]: 25300 ng·h/mL
- Cmax [14]: 490 nM
- half-life [15]: 2.95 h
- Vd [16]: 4.3 L/kg
- fraction unbound at 24 h [17]: > 0.001
- Activity (Cytochrome P450 1A2): Not Active
- fraction unbound at 4 h [18]: 0.014
- AUC(0-inf) [19]: 1.82 µM·h
- Tmax [20]: 1 h
- solubility [21]: 9 µg/mL (≈ 27.3 µM)
- Kp at 1 h [22]: 1.24
- bioavailability [23]: 31.6%
- Vd [24]: 9.93 L/kg
- Emax [25]: 92.6%
Structure (SMILES): FC(F)(F)c1nccc2cc(Nc3n[nH]c4ncccc34)ccc12
- concentration [6]: 148 nM
- inhibition at 10 µM (Cav1.2): < 50%
- inhibition at 10 µM (hERG (KCNH2)): < 50%
- inhibition at 10 µM (Nav1.5): < 50%
- inhibition at 10 µM (KCNQ1/MINK): < 50%
- inhibition at 10 µM (HCN4): < 50%

From ChEMBL document CHEMBL5257040, “Discovery of VU2957 (Valiglurax): An mGlu4 Positive Allosteric Modulator Evaluated as a Preclinical Candidate for the Treatment of Parkinson's Disease” (ACS Med Chem Lett, 2019)
